Measurements: ChEMBL document CHEMBL1146529, “Isolations of N-methyl-D-aspartic acid-type glutamate receptor ligands from Micronesian sponges” (J Nat Prod, 2003)
The source made the active and inactive calls. No cut-off for these calls is given here.

Tests used:
[1] = tested on: Mus musculus; assay: Agonist activity at NMDA receptor assessed as induction of convulsive behavior in intracerebroventricular dosed ddY mouse; assay type: functional
Procedure, shortened: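 Male ddY mice (15-20 g, 4-6 weeks old) received intracerebroventricular injections. More than three animals were used per dose. ED50 (pmol/mouse) was derived from dose-response curves.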

[2] = target: Glutamate NMDA receptor; assay: Displacement of [3H]CGP39653 from NMDA receptor in Sprague-Dawley rat brain membrane; assay type: cell membranes
Procedure, shortened: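 Synaptic membranes were prepared from Sprague-Dawley rats (200-220 g). The assay used 2 nM [3H]CGP39653 to label the NMDA site, incubated at 4 °C for 1 h in 5 mM Tris-HCl (pH 7.7). Inhibition of labelled-ligand binding gave the IC50.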

[3] = tested on: AMPA-type glutamate receptor (Rattus norvegicus); assay: Displacement of [3H]AMPA from AMPA receptor in Sprague-Dawley rat brain membrane
[4] = tested on: Kainate-type glutamate receptor (Rattus norvegicus); assay: Displacement of [3H]kanic acid from kainate receptor in Sprague-Dawley rat brain membrane
[5] = tested on: Mus musculus; assay: Agonist activity at NMDA receptor assessed as induction of violent convulsive behavior in intracerebroventricular dosed ddY mouse at 145 pmol; assay type: functional, organism-based
[6] = tested on: Mus musculus; assay: Induction of convulsive behavior in icv dosed ddY mouse assessed as hyperactivie and stereotypical behaviors at 33 pmol; assay type: functional, organism-based

## O=C(O)[C@@H]1C[C@@H](OS(=O)(=O)O)CCN1
[1]
  Activity: Dose-dependent effect
  ED50: 20 pmol
[2]
  IC50: 214 nM
[3]
  Activity: inactive
[4]
  Activity: inactive

## O=C(O)[C@@H]1C[C@@H](OS(=O)(=O)O)[C@H](O)CN1 [CRIBRONIC ACID]
[1]
  Activity: Dose-dependent effect
  ED50: 29 pmol
[5]
  Activity: Active
[6]
  Activity: Active
[2]
  IC50: 83 nM
[3]
  Activity: inactive
[4]
  Activity: inactive
